Converted amounts (≈) assume the structure as drawn.
What was measured:
Brugia malayi = assay: WHO-TDR: Lymphatic Filariasis; assay type: functional; design: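 tested at 10 µM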
Summary of the method: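 In a whole-organism assay, Brugia malayi microfilariae were screened against a diverse Life Chemicals library that had been filtered for drug-likeness and reactive groups. That library comprised 10,000 compounds. Activity is expressed as percent inhibition and as IC50.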

Trypanosoma cruzi = assay: WHO-TDR: Chagas disease; assay type: functional, organism-based, Homo sapiens; settings: MRC5
Summary of the method: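 Following previously published standard procedures, with a reference drug as positive control, a whole-organism assay was run on Trypanosoma cruzi Tulahuen CL2 beta-galactosidase strain amastigotes inside MRC-5SV2 human lung fibroblast host cells. The 10,000 compounds tested formed a diverse Life Chemicals library filtered for drug-likeness and reactive groups. Results are expressed as IC50 for antiparasitic potency.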

[1] = system: Trypanosoma brucei brucei; assay: WHO-TDR: Human African Trypanosomiasis (HAT); assay type: functional, organism-based; settings: Squib-427
Summary of the method: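 Bloodstream forms of the Trypanosoma brucei Squib 427 strain were tested in a whole-organism screen with a diverse library from Life Chemicals of 10,000 compounds. Before screening, the library was filtered for drug-likeness and for reactive groups. The assay used previously published standard procedures and included reference drugs as positive controls. Potency against the parasite is expressed as IC50.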

Schistosoma mansoni = assay: WHO-TDR: Schistosomiasis; assay type: functional; design: concentration or dose not given beside the values
Summary of the method: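 In this whole-organism assay, larval and/or adult worms of Schistosoma mansoni (Puerto Rican strain) were exposed to compounds from a diverse Life Chemicals library of 10,000 members. A reference drug served as positive control. Activity is stated as percent inhibition and IC50.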

Leishmania infantum = assay: WHO-TDR: Leishmaniasis; assay type: functional, organism-based, Mus musculus; settings: Macrophage
Summary of the method: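 Following previously published standard procedures, a whole-organism screen was run on Leishmania infantum MHOM/MA(BE)/67 amastigotes within murine peritoneal macrophages, with a reference drug as positive control. The 10,000 compounds tested formed a diverse Life Chemicals library filtered for drug-likeness and reactive groups. Potency against the parasite is reported as IC50.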

[2] = WHO-TDR: Cytotoxicity; assay type: toxicity, cell-based; settings: human, MRC5 cells
Plasmodium falciparum K1 = assay: WHO-TDR: Malaria; assay type: functional, organism-based, Homo sapiens; settings: Erythrocyte
Summary of the method: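 Following previously published standard procedures, with a reference drug serving as positive control, compounds were tested on the Plasmodium falciparum K1 strain inside human red blood cells. The 10,000-compound diverse set came from Life Chemicals after filtering for drug-likeness and reactive groups. Potency against the parasite appears as IC50.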

Onchocerca ochengi = assay: WHO-TDR: Onchocerciasis; assay type: functional; design: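 at 12.5 µM on microfilariae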
Summary of the method: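 Microfilariae of Onchocerca ochengi or Onchocerca lienalis, animal pathogens standing in for the human parasite, were exposed to compounds in a whole-organism screen. The compounds came from a 10,000-compound diverse Life Chemicals library filtered for drug-likeness and reactive groups. Results are expressed as percent inhibition and IC50.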

| SMILES | % Inhibition (Brugia malayi) | IC50 (Trypanosoma cruzi) | IC50 [1] | % Inhibition (Schistosoma mansoni) | IC50 (Leishmania infantum) | IC50 [2] | IC50 (Plasmodium falciparum K1) | % Inhibition (Onchocerca ochengi) |
| --- | --- | --- | --- | --- | --- | --- | --- | --- |
| COc1cccc2sc(Nc3nc(-c4ccncc4)cs3)nc12 | 25% | 0.132 µg/mL (≈ 0.388 µM) | > 10.2 µg/mL | 0% | > 10.2 µg/mL | 4.5 µg/mL (≈ 13.2 µM) | > 10.2 µg/mL | – |
| Cc1nc2c(ccc3nc(Nc4nc5ccc(C(C)C)cc5s4)sc32)s1 | 25% | 4.11 µg/mL (≈ 10.4 µM) | 0.385 µg/mL (≈ 0.971 µM) | 0% | 0.385 µg/mL (≈ 0.971 µM) | 3.59 µg/mL (≈ 9.04 µM) | 3.97 µg/mL (≈ 10 µM) | – |
| Cc1c(C(=O)N2CCC(C)CC2)sc2nc(-c3ccc(F)cc3)cn12 | 0% | > 10.7 µg/mL | 0.422 µg/mL (≈ 1.18 µM) | 0% | > 10.7 µg/mL | > 10.7 µg/mL | > 10.7 µg/mL | – |
| Cc1cc2cc(CNC(=O)CC(c3ccccc3)c3ccccc3)ccc2[nH]1 | 0% | 0.391 µg/mL (≈ 1.06 µM) | 3.37 µg/mL (≈ 9.14 µM) | 0% | > 11.1 µg/mL | > 11.1 µg/mL | > 11.1 µg/mL | – |
| CCOc1ccccc1C(=O)NCc1ccc2c(c1)cc(C)n2C | 0% | 0.057 µg/mL (≈ 0.177 µM) | 0.163 µg/mL (≈ 0.506 µM) | 0% | > 9.67 µg/mL | 4.26 µg/mL (≈ 13.2 µM) | 4.49 µg/mL (≈ 13.9 µM) | – |
| Cc1cc2cc(CNC(=O)c3ccccc3F)ccc2n1C | 0% | 0.181 µg/mL (≈ 0.609 µM) | > 8.89 µg/mL | 0% | > 8.89 µg/mL | > 8.89 µg/mL | > 8.89 µg/mL | – |
| Cc1cc2cc(CNC(=O)c3ccccc3Br)ccc2n1C | 0% | 0.487 µg/mL (≈ 1.36 µM) | 3.39 µg/mL (≈ 9.49 µM) | 0% | > 10.7 µg/mL | > 10.7 µg/mL | > 10.7 µg/mL | – |
| CCC(Sc1ccc(NC(=O)c2cccc(F)c2)nn1)C(=O)OC (centres undefined) | 0% | > 10.5 µg/mL | > 10.5 µg/mL | – | > 10.5 µg/mL | 9.15 µg/mL (≈ 26.2 µM) | > 10.5 µg/mL | 100% |
| CC(=O)NCCNc1ccc(Nc2cc(C)ccn2)nn1 | 0% | > 8.59 µg/mL | > 8.59 µg/mL | – | > 8.59 µg/mL | 6.36 µg/mL (≈ 22.2 µM) | 5.28 µg/mL (≈ 18.4 µM) | 100% |
| O=S(=O)(NCCNc1ccc(Nc2ccccn2)nn1)c1ccccc1C(F)(F)F | 25% | > 13.2 µg/mL | 4.31 µg/mL (≈ 9.83 µM) | – | > 13.2 µg/mL | 5.08 µg/mL (≈ 11.6 µM) | 4.71 µg/mL (≈ 10.7 µM) | 100% |
| CCCCOc1ccc(C(=O)N2CCN(c3ccc(Nc4cccnc4)nn3)CC2)cc1 | 0% | 3.45 µg/mL (≈ 7.98 µM) | 11.9 µg/mL (≈ 27.5 µM) | – | 0.42 µg/mL (≈ 0.971 µM) | > 13 µg/mL | 1.69 µg/mL (≈ 3.91 µM) | 100% |
| COc1ccc(C)cc1S(=O)(=O)N1CCN(c2ccc(Nc3cccnc3)nn2)CC1 | 0% | 3.89 µg/mL (≈ 8.83 µM) | > 13.2 µg/mL | – | 4.28 µg/mL (≈ 9.71 µM) | 10.3 µg/mL (≈ 23.4 µM) | > 13.2 µg/mL | 100% |
| CC(C)(C)c1ccc(C(=O)N2CCN(c3ccc(Nc4ccncc4)nn3)CC2)cc1 | 0% | 4.1 µg/mL (≈ 9.85 µM) | 4 µg/mL (≈ 9.6 µM) | – | 4.04 µg/mL (≈ 9.71 µM) | 3.49 µg/mL (≈ 8.39 µM) | 3.68 µg/mL (≈ 8.84 µM) | 100% |
| O=S(=O)(c1ccccc1)N1CCN(c2ccc(Nc3ccncc3)nn2)CC1 | 0% | > 11.9 µg/mL | > 11.9 µg/mL | – | 0.385 µg/mL (≈ 0.971 µM) | > 11.9 µg/mL | > 11.9 µg/mL | 0% |
| Cc1cc(C)c(S(=O)(=O)N2CCN(c3ccc(Nc4ccncc4)nn3)CC2)cc1C | 0% | 0.782 µg/mL (≈ 1.78 µM) | 3.61 µg/mL (≈ 8.23 µM) | – | 4.26 µg/mL (≈ 9.71 µM) | 1.94 µg/mL (≈ 4.43 µM) | 0.473 µg/mL (≈ 1.08 µM) | 0% |
| O=S(=O)(c1cccc(Cl)c1)N1CCN(c2ccc(Nc3ccncc3)nn2)CC1 | 0% | 3.98 µg/mL (≈ 9.24 µM) | 4.24 µg/mL (≈ 9.83 µM) | – | > 12.9 µg/mL | 12.9 µg/mL (≈ 30 µM) | 5.77 µg/mL (≈ 13.4 µM) | 100% |
| COc1cc(NCCNC(=O)C(C)C)nc(OC)n1 | 0% | > 8.05 µg/mL | > 8.05 µg/mL | – | 0.261 µg/mL (≈ 0.973 µM) | > 8.05 µg/mL | > 8.05 µg/mL | 0% |

Reference: ChEMBL document CHEMBL2093137, “WHO-TDR NTD Screening”
